Redox H2O2 prof = compounds producing H2O2 with reducing agent – biochemical, NIH compound library profiling, artefact control for MLSCN library redox annotation, primary screen; 0.03% of 200,000 active; AID 878; activation, % at 10 µM; DTT-dependent redox cycling H2O2, phenol red/HRP absorbance; 100% = 100 µM peroxide control, 0% = buffer;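 active means activation of at least 50% relative to the plate's high and low controls in the primary single-dose screen; inactive means activation below 50%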;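 further: compound incubated with DTT at 0.8 mM final as the reducing agent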
L major viab = reduces viability of Leishmania major promastigotes. resazurin fluorescence viability. inhibition, % at 10 µM. 9% of 200,000 active; in the data active means inhibition above about 50%;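 further: promastigotes grown with compound for 44 hours at 28 °C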
MPTP inh = inhibitors of mitochondrial permeability transition pore | isolated mouse mitochondria, Ca2+ swelling absorbance, 30 min | inhibition, % at 10 µM | 1.4% of 360,000 active;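 active means inhibition of 50% or more, scaled per plate between neutral and stimulator controls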;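 further: 0% = DMSO wells given calcium and 100% = 1 mM EGTA wells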
T cruzi inh = blocks replication of Trypanosoma cruzi; T. cruzi beta-gal in NIH3T3, luminescence, 90 h; inhibition, % (test concentration not listed); 1.4% of 300,000 active;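 active means mean inhibition across valid replicates above about 55%, limit read from the data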;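 further: signal also drops with host cell toxicity which is not excluded here; 0% = plate median of DMSO wells and 100% = zero luminescence signal; higher percent means less beta-gal luminescence so fewer parasites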
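System: Mouse NIH/3T3 fibroblasts infected with β-gal-expressing T. cruzi Tulahuen C4 | Quantity: NIH/3T3 cells, 5,000 per well | Reagent: 5000 reporter trypomastigotes per well | Dosing: Compound pinned at 50 nL/well, DMSO | Schedule: 3 h host attachment, then at least 90 h co-culture | Detection: GalScreen luminescence, 60 min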
Lipid droplet = modulators of hepatic lipid droplet formation; AID 1656; inhibition, % at 6.5 µM; 0.4% of 240,000 active; AML12 mouse hepatocytes, oleate lipid droplets, BODIPY imaging;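 active means lipid droplet intensity inhibited by at least 50%, with more than 500 cells counted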
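Technique: fluorescence imaging, 20x objective, two fields per well / Assay system: AML12 hepatocytes (mouse) / Measure: % inhibition of lipid droplet signal / Doses: 6.5 µM single-point dosing / Incubation: overnight exposure / Reagent: 100 µM oleic acid challenge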
* hit, by the source's call. This excerpt belongs to a sample that is enriched for hits.

CC1CCN(S(=O)(=O)c2ccc(NC(=O)CN3CCCC(C)C3)cc2)CC1 (configuration not stated) was read as Redox H2O2 prof -0.4, L major viab 88.6*, MPTP inh 0.8, T cruzi inh -4.7 and Lipid droplet -5.3.
`O=[N+]([O-])c1ccc(NN=Cc2ccccc2O)nc1` gave MPTP inh 7.9.
Screening CCOC(=O)C(C)N1C(=O)S/C(=C\c2ccc(-c3ccccc3C(=O)O)o2)C1=O (configuration not stated) returned MPTP inh 1.0, T cruzi inh 0.5 and Lipid droplet -1.9.
CC(=O)NS(=O)(=O)c1ccc(NC(=O)C(Sc2ccccc2)c2ccccc2)cc1 (configuration not stated) was read as Redox H2O2 prof 2.3, L major viab -11.5, MPTP inh 1.4, T cruzi inh -13.1 and Lipid droplet 5.0.
For CCCN1CCN(C(=S)NCc2ccc(Cl)cc2)CC1 the results were Redox H2O2 prof 0.5, L major viab 81.0*, MPTP inh 1.4, T cruzi inh 8.3 and Lipid droplet 1.5.
COc1ccccc1N(C)S(=O)(=O)c1ccc(C(=O)OC(C)C(=O)NCc2ccc3c(c2)OCO3)cc1 (configuration not stated) was read as Redox H2O2 prof -0.4, L major viab 97.6*, MPTP inh 1.6, T cruzi inh -0.2 and Lipid droplet -3.8.
`CC(C)(C(=O)N1CCC1(C)C(=O)NS(=O)(=O)c1cccc(C#N)c1)c1ccccc1` (configuration not stated) gave MPTP inh -0.9.
`CCOC(=O)/C(C#N)=C/c1cc2ccccc2nc1N1CCCCC1` gave Redox H2O2 prof -1.2, L major viab 88.5*, MPTP inh 0.1, T cruzi inh -13.8 and Lipid droplet 12.1.
Screening O=C(c1cnc2n(c1=O)CCS2)N1CCN(C(c2ccccc2)c2ccc(Cl)cc2)CC1 (configuration not stated) returned Redox H2O2 prof -0.8, L major viab 57.7*, MPTP inh -1.2 and T cruzi inh 17.8.
CC(NC(=O)COC(=O)CN1C(=O)c2ccccc2C1=O)c1ccccc1 (configuration not stated) was read as MPTP inh 1.0.
`CC(=O)Nc1ccc(OS(=O)(=O)c2ccc([N+](=O)[O-])cc2)cc1` gave Redox H2O2 prof -0.4, L major viab 22.7, MPTP inh -1.1, T cruzi inh 71.2* and Lipid droplet -15.9.
Screening Cc1cccc2sc(N(CCCN(C)C)C(=O)CCc3ccccc3)nc12 returned Redox H2O2 prof 0.5, L major viab 24.3, MPTP inh -3.7, T cruzi inh 62.4* and Lipid droplet -0.2.
`N#C/C(=C\c1ccc(N2CCOCC2)c([N+](=O)[O-])c1)c1nc2ccccc2[nH]1` gave Redox H2O2 prof 0.2, L major viab 35.9, MPTP inh 8.8, T cruzi inh -3.6 and Lipid droplet 7.4.
For COc1ccccc1NC(=O)Cn1nnc(-c2ccccc2NS(=O)(=O)c2ccccc2)n1 the results were Redox H2O2 prof -0.4, L major viab 51.2*, MPTP inh 47.7, T cruzi inh -6.9 and Lipid droplet 17.7.
`Cc1ccc(N=c2c([N+](=O)[O-])nn(-c3ccc(Cl)cc3)n2O)cc1C` gave Redox H2O2 prof -2.0, L major viab 27.0, MPTP inh -0.1, T cruzi inh 58.8* and Lipid droplet 11.2.
`COC(=O)c1ccc(CN2CCC(CO)(Cc3cccc(OC)c3)CC2)cc1` gave Redox H2O2 prof -0.1, L major viab 82.6*, MPTP inh -2.0, T cruzi inh 40.5 and Lipid droplet -3.7.
`CSCCC(NS(=O)(=O)c1ccccc1F)C(=O)Nc1ccncc1` (configuration not stated) gave MPTP inh 1.7.
For COc1ccc(C(c2nnnn2C2CCCCC2)N2CCN(C)CC2)c(OC)c1 (configuration not stated) the results were Redox H2O2 prof -0.2, L major viab 5.0, MPTP inh 4.6, T cruzi inh 5.2 and Lipid droplet 16.7.
`CC1CN(CCCSc2ccc(Cl)cc2)CC(C)O1` (configuration not stated) gave Redox H2O2 prof -1.0, L major viab 85.2*, MPTP inh 0.7, T cruzi inh 4.0 and Lipid droplet -3.5.
Screening O=C1c2ccccc2NC(c2ccc(-c3cccc([N+](=O)[O-])c3)o2)N1O (configuration not stated) returned Redox H2O2 prof -0.1, L major viab 81.6*, MPTP inh 2.2, T cruzi inh -10.6 and Lipid droplet 6.7.
For Cn1c(N)c(C(=O)COC(=O)c2ncc(Cl)c(Cl)c2Cl)c(=O)n(C)c1=O the results were Redox H2O2 prof 0.2, L major viab 1.4, MPTP inh -1.2, T cruzi inh -21.0 and Lipid droplet 0.7.
Nc1ccccc1-c1ccc([N+](=O)[O-])cc1 was read as MPTP inh 0.1.

Assay outcomes as filed in PubChem.
